Data from the RNAGym collection of RNA variant scans (doi:10.1126/science.aae0568).
Variants at the floor of the assay were thinned out.

B1: tRNA (parent)
chain: GUUCCGUUGGCGUAAUGGUAACGCGUCUCCCUCCUAAGGAGAAGACUGCGGGUUCGAGUCCCGUACGGAACG

Variants of: B1
Test: yeast fitness relative to wild type (ratio to wild type); higher = fitter; tRNA-Arg(CCU), competitive growth, 37 C, YPD
Summary of the method: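 Genotype frequency changes were the basis for Darwinian fitness relative to wild type. The frequencies came from 100-nucleotide paired-end sequencing of gene amplicons from the start population and each end population of pooled yeast strains with tRNA-Arg(CCU) gene variants at the native locus. Competition ran in YPD at 37°C for 24 hours in six replicates, genotypes needed ≥ 100 starting reads, and estimates < 0.5 were set to 0.5.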

Variant | yeast fitness
C4G G58C C62U | 0.651
C4G C34U C66G | ≤ 0.5
C4G C27U G41C | ≤ 0.5
C4G C29G A57C | 0.612
C4G G9C G52A G63C | ≤ 0.5
C4G U28A C31G A57G C62U | 0.532
C4G C22G C24U C29U C30G | ≤ 0.5
C4G U8C G18C A21C C55U | ≤ 0.5
C4G U16A A36C U54G C60U A70G | ≤ 0.5
C4G U7C C27A A69U | 0.531
C4G C31U C55A | ≤ 0.5
C4G G6C G25A C29A C31A C33G | 0.59
C4G G6A G23A A43G G48C | ≤ 0.5
C4G U32G C33U A37U A65G | ≤ 0.5
C4G C31A | 0.817
C4U A15C G63A | ≤ 0.5
C4U A14G A45C G63C | ≤ 0.5
C4G U53C | 0.776
C4G U7G G63C | 0.521
C4G G51C U54A | ≤ 0.5
C4G G9A A70C | 1.09

Variant | yeast fitness
C4G U8G G9A C11U C34G C49U | ≤ 0.5
C4G U16A A43C | ≤ 0.5
C4G C22G A43U A57C U59C | ≤ 0.5
C4G C24U U35C C66U | 0.559
C4U A14U | 0.611
C4G G39C | 0.747
C4G G17A A57U U59C | ≤ 0.5
C4G C24U A40G | ≤ 0.5
C4G U7G A36C A37C A57C C66U | ≤ 0.5
C4G G9A G12C C29A G50C | ≤ 0.5
C4G U8C C24G U32G | ≤ 0.5
C4G C22G G52C G68C | 0.575
C4U A14G C29A | ≤ 0.5
C4U A14U A69U | 0.651
C4G C60U | 0.817
C4G C62U | 0.869
C4G C11U C22G A40U A43G U53C A70G | ≤ 0.5
C4G C11G C55U C61A | 0.567
C4U A14G A45C | 0.542
C4G G17A G25C C66U | ≤ 0.5
C4G U13A C29U A40C | ≤ 0.5

Variant | yeast fitness
C4G C30A C62G | ≤ 0.5
C4G U8C C24G C30G A43C | ≤ 0.5
C4G U13A G63A | ≤ 0.5
C4G U13A G17C C30U | 0.657
C4G C24A C46U | 0.608
C4G C11U C29U A45U | ≤ 0.5
C4G G12U A14C A57G | ≤ 0.5
C4U A15C A43G G44A U47A C49G | ≤ 0.5
C4U A14U A21C A45C A69U | ≤ 0.5
C4G U8G A42C C55U | ≤ 0.5
C4U A15C G51C A57G | ≤ 0.5
C4G C24U A43U | 0.65
C4G U8C G25A A42U A69C | ≤ 0.5
C4G G6A | 0.977
C4G G17C U59C | 0.746
C4U A14C G39C | ≤ 0.5
C4G G6C G39C | 0.578
C4G U64C G68C | 0.632
C4G C11U C29G G63C C66U | ≤ 0.5
C4G C27U G41C U64A G67A | ≤ 0.5
C4U A15G G23C A37U | ≤ 0.5

Variant | yeast fitness
C4G U13G C66U | 0.564
C4G U8C G51A C66A | ≤ 0.5
C4G U8C C24U A43G | 0.527
C4G U19G A69U | ≤ 0.5
C4G C29A A57C | 0.717
C4G G6C G9A A20G C55A C61A | 0.615
C4G C66A | 0.61
C4G U8A G12A G48A A69C | 0.573
C4G U13C C49U C60G A65U | ≤ 0.5
C4G G17A C61U | 0.56
C4U A15C A70U | 0.573
C4G G25A C49U G50U G63C | ≤ 0.5
C4G U32C | 0.944
C4G U32A | 0.864
C4G G9A C49A C55U | ≤ 0.5
C4G C30A A42C | ≤ 0.5
C4U A14G A15G C22U C46U A70U | ≤ 0.5
C4G U16G C30U C34A U53G A70C | ≤ 0.5
C4G G17A U28A C55U | ≤ 0.5
C4G G18C A57C | ≤ 0.5
